Reference: article PMC3229844 (Chemmedchem, 2011)
Where two headings read alike, the source gives them in different places. Each block holds one compound with its values, some of them ahead of it. Square brackets hold non-standard residues; d marks the D form. Side chains are listed from the residue outwards. Peptide text beside a SMILES is read from it. * marks the point of attachment. DOTA = O=C(O)CN1CCN(CC(=O)O)CCN(CC(=O)*)CCN(CC(=O)O)CC1; 2Nal = N[C@@H](Cc1ccc2ccccc2c1)C(=O)O; dNMeOrn = CN[C@H](CCCN)C(=O)O; 4Amb = NCc1ccc(C(=O)O)cc1

Assays:
CXCR4 [1] = molecular target: T1, CXCR4 (Homo sapiens, UniProt P61073); conditions: value taken from the literature; cited from earlier work
[2] = system: OH-1 human small-cell lung cancer xenografts; test: Biodistribution of [68Ga]2 c in OH1 tumor-bearing nude mice; assay type: in vivo
In short: (§1)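 Tracer: 68Ga-labeled test compound, given alone or co-injected with 50 μg competitor, in nude mice bearing OH-1 human small-cell lung cancer xenografts. Animals were sampled at 60 and 120 min post-injection. Organ and tumour activity was expressed as %ID g−1, and tumour/muscle ratios were derived.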

[3] = as above; assay type: in vivo; conditions: nude, mouse, tumor / muscle, total radioactivity, Tumor/Muscle ratio, Blockade, 1 h p.i. (n=4), in the presence of 50 μg cyclo-(D-Tyr 1-Arg 2-Arg 3-Nal 4-Gly 5), OH1 mice
In short: as §1

[4] = system: OH-1 human small-cell lung cancer xenografts; test: PET imaging of CXCR4 expression in tumor-bearing nude mice; assay type: in vivo
CXCR4 [5] = molecular target: T1, CXCR4; assay type: binding; conditions: Table 1; mean±SD of three experiments except values greater than 100 nM
[6] = 1 h p.i. (n=4), in the presence of 50 μg cyclo-(D-Tyr 1-Arg 2-Arg 3-Nal 4-Gly 5), OH1 mice

T1 sequence (P61073 whole entry): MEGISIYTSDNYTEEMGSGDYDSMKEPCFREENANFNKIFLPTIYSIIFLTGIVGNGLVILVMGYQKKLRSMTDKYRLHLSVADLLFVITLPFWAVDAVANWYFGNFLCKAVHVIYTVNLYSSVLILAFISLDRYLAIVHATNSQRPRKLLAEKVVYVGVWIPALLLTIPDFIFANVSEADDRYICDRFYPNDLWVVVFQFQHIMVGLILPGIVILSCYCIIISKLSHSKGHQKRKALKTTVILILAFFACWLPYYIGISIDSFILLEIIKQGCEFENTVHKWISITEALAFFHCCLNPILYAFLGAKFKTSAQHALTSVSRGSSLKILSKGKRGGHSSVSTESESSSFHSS

Compound: cyclo-(-D-Tyr 1-Arg 2-Arg 3-Nal 4-Gly 5) [1 a]
IC50 (CXCR4 [1]): 4.3 ± 1.2 nM

Blockade, Adrenal glands [2, 6]: 0.87±0.32 %ID g^−1
Blockade, Blood [2, 6]: 2.50±0.64 %ID g^−1
Blockade, Heart [2, 6]: 1.38±0.52 %ID g^−1
Blockade, Intestine [2, 6]: 1.00±0.32 %ID g^−1
Blockade, Kidney [2, 6]: 7.19±1.83 %ID g^−1
Blockade, Liver [2, 6]: 2.27±0.59 %ID g^−1
Blockade, Lung [2, 6]: 3.25±1.06 %ID g^−1
Blockade, Muscle [2, 6]: 0.58±0.21 %ID g^−1
Blockade, Pancreas [2, 6]: 0.75±0.19 %ID g^−1
Blockade, Spleen [2, 6]: 1.03±0.40 %ID g^−1
Blockade, Stomach [2, 6]: 1.40±0.30 %ID g^−1
Blockade, Tumor [2, 6]: 1.88±0.30 %ID g^−1
Biodistribution, Adrenal glands ([2]; 1 h p.i. (n=8), OH1 mice): 0.83±0.55 %ID g^−1
Biodistribution, Blood ([2]; 1 h p.i. (n=8), OH1 mice): 1.08±0.27 %ID g^−1
Biodistribution, Heart ([2]; 1 h p.i. (n=8), OH1 mice): 0.60±0.16 %ID g^−1
Biodistribution, Intestine ([2]; 1 h p.i. (n=8), OH1 mice): 0.45±0.11 %ID g^−1
Biodistribution, Kidney ([2]; 1 h p.i. (n=8), OH1 mice): 3.06±0.63 %ID g^−1
Biodistribution, Liver ([2]; 1 h p.i. (n=8), OH1 mice): 1.85±0.24 %ID g^−1
Biodistribution, Lung ([2]; 1 h p.i. (n=8), OH1 mice): 1.41±0.26 %ID g^−1
Biodistribution, Muscle ([2]; 1 h p.i. (n=8), OH1 mice): 0.38±0.09 %ID g^−1
Biodistribution, Pancreas ([2]; 1 h p.i. (n=8), OH1 mice): 0.30±0.07 %ID g^−1
Biodistribution, Spleen ([2]; 1 h p.i. (n=8), OH1 mice): 0.69±0.09 %ID g^−1
Biodistribution, Stomach ([2]; 1 h p.i. (n=8), OH1 mice): 0.72±0.26 %ID g^−1
Biodistribution, Tumor ([2]; 1 h p.i. (n=8), OH1 mice): 6.16±1.16 %ID g^−1
tumor to organ ratios ([2]; 1 h post-injection): High tumor to organ ratios
Biodistribution, Adrenal glands ([2]; 2 h p.i. (n=3), OH1 mice): 0.50±0.15 %ID g^−1
Biodistribution, Blood ([2]; 2 h p.i. (n=3), OH1 mice): 0.58±0.14 %ID g^−1
Biodistribution, Heart ([2]; 2 h p.i. (n=3), OH1 mice): 0.29±0.10 %ID g^−1
Biodistribution, Intestine ([2]; 2 h p.i. (n=3), OH1 mice): 0.36±0.04 %ID g^−1
Biodistribution, Kidney ([2]; 2 h p.i. (n=3), OH1 mice): 2.07±0.46 %ID g^−1
Biodistribution, Liver ([2]; 2 h p.i. (n=3), OH1 mice): 1.48±0.31 %ID g^−1
Biodistribution, Lung ([2]; 2 h p.i. (n=3), OH1 mice): 2.85±2.69 %ID g^−1
Biodistribution, Muscle ([2]; 2 h p.i. (n=3), OH1 mice): 0.28±0.17 %ID g^−1
Biodistribution, Pancreas ([2]; 2 h p.i. (n=3), OH1 mice): 0.21±0.02 %ID g^−1
Biodistribution, Spleen ([2]; 2 h p.i. (n=3), OH1 mice): 0.65±0.25 %ID g^−1
Biodistribution, Stomach ([2]; 2 h p.i. (n=3), OH1 mice): 0.46±0.12 %ID g^−1
Biodistribution, Tumor ([2]; 2 h p.i. (n=3), OH1 mice): 4.63±1.54 %ID g^−1
tissue to tissue ratio at 1 h [3]: 3.45 ± 1.45
tumor uptake on co-injection of competitor ([4]; co-injection of 50 μg AMD3100 per mouse (data not shown)): significantly reduced
tumor uptake on co-injection of competitor ([4]; co-injection of 50 μg cyclo-(-D-Tyr 1-Arg 2-Arg 3-Nal 4-Gly 5) per mouse): significantly reduced
accumulation in CXCR4-expressing tumors ([4]; nude mice bearing OH-1 human small-cell lung cancer xenografts): accumulated in high levels
Compound: CN1C(=O)[C@@H](Cc2ccc(O)cc2)NC(=O)CNC(=O)[C@H](Cc2ccc3ccccc3c2)NC(=O)[C@H](CCCNC(=N)N)NC(=O)[C@H]1CCCNC(=O)c1ccc(CNC(=O)CN2CCN(CC(=O)O)CCN(CC(=O)O)CCN(CC(=O)O)CC2)cc1 [[^68Ga]2 c, metal not drawn] (cyclo([dY][dNMeOrn]([4Amb-DOTA])R[2Nal]G))

IC50 (CXCR4 [5]): 44 ± 4 nM
Compound: CN1C(=O)[C@@H](Cc2ccc(O)cc2)NC(=O)CNC(=O)[C@H](Cc2ccc3ccccc3c2)NC(=O)[C@H](CCCNC(=N)N)NC(=O)[C@H]1CCCNC(=O)c1ccc(CNC(=O)CN2CCN(CC(=O)O)CCN(CC(=O)O)CCN(CC(=O)O)CC2)cc1 [2 b] (cyclo([dY][dNMeOrn]([4Amb-DOTA])R[2Nal]G))
